Results reported in ChEMBL document CHEMBL1671686, “Carbapenem-resistant KPC-2-producing Escherichia coli in a Tel Aviv Medical Center, 2005 to 2008” (2010).
Values after ≈ are worked out from the molar mass of the structure shown.

Assays:
Format in all cases: functional
Escherichia coli [1] = assay: Antimicrobial activity against Escherichia coli DH10B by vitek-2 method; details: K-12 DH10B
Summary of the method: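 Plasmid-free recipient E. coli DH10B, used as the host for electroporation transformants, was tested for susceptibility on the automated Vitek-2 system.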

Escherichia coli [2] = assay: Antimicrobial activity against Escherichia coli isolate 360T expressing beta-lactamase KPC2, OXA-9 and PFGE cluster 1 isolated from urine of patient by vitek-2 method
Escherichia coli [3] = assay: Antimicrobial activity against Escherichia coli isolate 360 expressing beta-lactamase KPC2, CTX-M-15, OXA-9, TEM and PFGE cluster 1 isolated from urine of patient by vitek-2 method; details: isolate 360, Urine
Escherichia coli [4] = assay: Antimicrobial activity against Escherichia coli isolate 1679 expressing beta-lactamase KPC2, SHV-12, TEM and PFGE cluster 6 isolated from peritoneal fluid of patient by vitek-2 method
Escherichia coli [5] = assay: Antimicrobial activity against Escherichia coli isolate 386 expressing beta-lactamase KPC2, CTX-M-15, OXA-9, TEM and PFGE cluster 1 isolated from wound of patient by vitek-2 method
Escherichia coli [6] = assay: Antimicrobial activity against Escherichia coli isolate 1679T expressing beta-lactamase KPC2, TEM and PFGE cluster 6 isolated from peritoneal fluid of patient by vitek-2 method
Escherichia coli [7] = assay: Antimicrobial activity against Escherichia coli isolate 339T expressing beta-lactamase KPC2 and PFGE cluster 5 isolated from peritoneal fluid of patient by vitek-2 method
Escherichia coli [8] = assay: Antimicrobial activity against Escherichia coli isolate 386T expressing beta-lactamase KPC2, OXA-9 and PFGE cluster 1 isolated from wound of patient by vitek-2 method
Escherichia coli [9] = assay: Antimicrobial activity against Escherichia coli isolate 543T expressing beta-lactamase KPC2 and PFGE cluster 4 isolated from synovial fluid of patient by vitek-2 method
Escherichia coli [10] = assay: Antimicrobial activity against Escherichia coli isolate 329 expressing beta-lactamase KPC2, CTX-M-2, TEM and PFGE cluster 2 isolated from blood of patient by vitek-2 method
Escherichia coli [11] = assay: Antimicrobial activity against Escherichia coli isolate 543 expressing beta-lactamase KPC2, CTX-M-15, TEM and PFGE cluster 4 isolated from synovial fluid of patient by vitek-2 method
Escherichia coli [12] = assay: Antimicrobial activity against Escherichia coli isolate 329T expressing beta-lactamase KPC2 and PFGE cluster 2 isolated from blood of patient by vitek-2 method
Escherichia coli [13] = assay: Antimicrobial activity against Escherichia coli isolate 544 expressing beta-lactamase KPC2, TEM and PFGE cluster 4 isolated from abscess of patient by vitek-2 method
Escherichia coli [14] = assay: Antimicrobial activity against Escherichia coli isolate 339 expressing beta-lactamase KPC2, TEM and PFGE cluster 5 isolated from peritoneal fluid of patient by vitek-2 method
Escherichia coli [15] = assay: Antimicrobial activity against Escherichia coli isolate 547T expressing beta-lactamase KPC2 and PFGE cluster 4 isolated from blood of patient by vitek-2 method
Escherichia coli [16] = assay: Antimicrobial activity against Escherichia coli isolate 547 expressing beta-lactamase KPC2, TEM and PFGE cluster 4 isolated from blood of patient by vitek-2 method
Escherichia coli [17] = assay: Antimicrobial activity against Escherichia coli isolate 540 expressing beta-lactamase KPC2, TEM and PFGE cluster 4 isolated from synovial fluid of patient by vitek-2 method
Escherichia coli [18] = assay: Antimicrobial activity against Escherichia coli isolate 157T expressing beta-lactamase KPC2 and PFGE cluster 3 isolated from urine of patient by vitek-2 method
Escherichia coli [19] = assay: Antimicrobial activity against Escherichia coli isolate 157 expressing beta-lactamase KPC2, CTX-M-15, TEM and PFGE cluster 3 isolated from urine of patient by vitek-2 method; details: isolate 157, Urine

Row | Structure (SMILES) | MIC (Escherichia coli [1]) | MIC (Escherichia coli [2]) | MIC (Escherichia coli [3]) | MIC (Escherichia coli [4]) | MIC (Escherichia coli [5]) | MIC (Escherichia coli [6]) | MIC (Escherichia coli [7]) | MIC (Escherichia coli [8]) | MIC (Escherichia coli [9]) | MIC (Escherichia coli [10]) | MIC (Escherichia coli [11]) | MIC (Escherichia coli [12]) | MIC (Escherichia coli [13]) | MIC (Escherichia coli [14]) | MIC (Escherichia coli [15]) | MIC (Escherichia coli [16]) | MIC (Escherichia coli [17]) | MIC (Escherichia coli [18]) | MIC (Escherichia coli [19])
1 | CO/N=C(\C(=O)N[C@@H]1C(=O)N2C(C(=O)[O-])=C(C[N+]3(C)CCCC3)CS[C@H]12)c1csc(N)n1 | 0.125 µg/mL (≈ 0.26 µM) | – | – | – | – | – | – | – | – | – | – | – | – | – | – | – | – | – | –
2 | NCC[C@H](O)C(=O)N[C@@H]1C[C@H](N)[C@@H](O[C@H]2O[C@H](CN)[C@@H](O)[C@H](O)[C@H]2O)[C@H](O)[C@H]1O[C@H]1O[C@H](CO)[C@@H](O)[C@H](N)[C@H]1O [AMIKACIN] | < 1 µg/mL | > 64 µg/mL | 32 µg/mL (≈ 54.6 µM) | < 2 µg/mL | > 64 µg/mL | 16 µg/mL (≈ 27.3 µM) | < 2 µg/mL | > 64 µg/mL | 16 µg/mL (≈ 27.3 µM) | 32 µg/mL (≈ 54.6 µM) | > 64 µg/mL | < 2 µg/mL | 8 µg/mL (≈ 13.7 µM) | 4 µg/mL (≈ 6.83 µM) | 16 µg/mL (≈ 27.3 µM) | 16 µg/mL (≈ 27.3 µM) | 16 µg/mL (≈ 27.3 µM) | < 2 µg/mL | 8 µg/mL (≈ 13.7 µM)
3 | C[C@H]1[C@H](NC(=O)/C(=N\OC(C)(C)C(=O)O)c2csc(N)n2)C(=O)N1S(=O)(=O)O [AZTREONAM] | < 1 µg/mL | – | – | – | – | – | – | – | – | – | – | – | – | – | – | – | – | – | –
4 | CC(C)(O/N=C(\C(=O)N[C@@H]1C(=O)N2C(C(=O)[O-])=C(C[n+]3ccccc3)CS[C@H]12)c1csc(N)n1)C(=O)O [CEFTAZIDIME] | < 0.25 µg/mL | 16 µg/mL (≈ 29.3 µM) | > 64 µg/mL | > 64 µg/mL | > 64 µg/mL | > 64 µg/mL | 16 µg/mL (≈ 29.3 µM) | 16 µg/mL (≈ 29.3 µM) | 16 µg/mL (≈ 29.3 µM) | > 64 µg/mL | 16 µg/mL (≈ 29.3 µM) | 16 µg/mL (≈ 29.3 µM) | 16 µg/mL (≈ 29.3 µM) | 4 µg/mL (≈ 7.32 µM) | 16 µg/mL (≈ 29.3 µM) | 4 µg/mL (≈ 7.32 µM) | 4 µg/mL (≈ 7.32 µM) | 16 µg/mL (≈ 29.3 µM) | > 64 µg/mL
5 | CO/N=C(\C(=O)N[C@@H]1C(=O)N2C(C(=O)O)=C(CSc3nc(=O)c(O)nn3C)CS[C@H]12)c1csc(N)n1 [CEFTRIAXONE] | < 0.25 µg/mL | 8 µg/mL (≈ 14.4 µM) | > 64 µg/mL | 32 µg/mL (≈ 57.7 µM) | > 64 µg/mL | 8 µg/mL (≈ 14.4 µM) | 8 µg/mL (≈ 14.4 µM) | 8 µg/mL (≈ 14.4 µM) | 16 µg/mL (≈ 28.9 µM) | > 64 µg/mL | > 64 µg/mL | 16 µg/mL (≈ 28.9 µM) | 32 µg/mL (≈ 57.7 µM) | > 64 µg/mL | 8 µg/mL (≈ 14.4 µM) | > 64 µg/mL | > 64 µg/mL | > 64 µg/mL | > 64 µg/mL
